Test results reported in ChEMBL document CHEMBL1141573, “Quinolone 3-carboxylic acid pharmacophore: design of second generation HIV-1 integrase inhibitors” (J Med Chem, 2008).
Active and inactive are the calls of the source. The rule behind the calls is not given here.

Tests used:
[1] = molecular target: T1, Human immunodeficiency virus type 1 integrase (Human immunodeficiency virus 1, UniProt Q7ZJM1); assay: Inhibition of HIV1 integrase 3'-end processing activity
How it was run: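 Wild-type recombinant IN, 200 nM final, preincubated with inhibitor at 30 °C for 30 min in buffer with 7.5 mM MnCl2, 10% DMSO, 25 mM MOPS pH 7.2. Then 20 nM 5′-32P-labeled 21-mer U5 LTR duplex substrate added, incubated a further 1 h. 21-mer to 19-mer conversion gives % inhibition versus DNA-alone and no-drug controls. IC50 from log concentration versus % inhibition.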

[2] = molecular target: T1, Human immunodeficiency virus type 1 integrase; assay: Inhibition of HIV1 integrase strand transfer activity
[3] = molecular target: Human immunodeficiency virus type 1 integrase (Human immunodeficiency virus 1) (UniProt Q7ZJM1); assay: Inhibition of HIV1 integrase at 100 uM
Human immunodeficiency virus type 1 integrase (Human immunodeficiency virus 1), sequence (Q7ZJM1 as listed by the source): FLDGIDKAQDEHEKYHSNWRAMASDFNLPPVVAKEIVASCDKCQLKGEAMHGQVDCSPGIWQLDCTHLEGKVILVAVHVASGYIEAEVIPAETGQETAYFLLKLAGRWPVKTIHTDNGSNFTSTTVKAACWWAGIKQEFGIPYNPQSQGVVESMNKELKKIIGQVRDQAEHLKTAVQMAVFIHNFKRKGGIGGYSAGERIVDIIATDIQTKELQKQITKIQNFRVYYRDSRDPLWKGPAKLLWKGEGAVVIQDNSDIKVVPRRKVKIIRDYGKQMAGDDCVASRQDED
How it was run: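 Wild-type recombinant IN (200 nM final) preincubated with compound 30 min at 30 °C in buffer with 7.5 mM MnCl2, 10% DMSO, MOPS pH 7.2. Then 20 nM 5′-32P-labeled 21-mer U5 LTR duplex added for 1 h. Reactions quenched with formamide loading dye. Conversion to 19-mer (3′-processing) and strand transfer products gives % inhibition versus DNA alone and DNA plus IN.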

[4] = tested on: Human immunodeficiency virus 1; assay: Antiviral activity against HIV1 in MT4 cells assessed as inhibition of viral-induced cytopathic effect by MTT method; format: functional, organism-based; details: Human immunodeficiency virus 1, MT4
How it was run: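 MT-4 cells (RPMI 1640 with 10% heat-inactivated FCS, 2 mM L-glutamine, 37 °C, 5% CO2) infected with 100–300 CCID50 of HIV-1(IIIB) in presence of 5-fold serial compound dilutions. Viral CPE read by MTT reduction to formazan measured spectrophotometrically. IC50 = concentration giving 50% protection against CPE.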

[5] = Cytotoxicity against human MT4 cells; format: cell-based
How it was run: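 Viability of mock-infected MT-4 cells after 5 days of incubation, measured by MTT reduction to formazan read spectrophotometrically; CC50 derived.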

T1 sequence (Q7ZJM1 whole entry): as the sequence (Q7ZJM1 as listed by the source) above

Cc1ccc(C(=O)O)cc1NC(=O)CSc1nc2ccccc2s1
IC50 [1]: 63 µM
IC50 [2]: 17 µM

O=C(O)c1ccccc1NC(=O)c1ccccc1S(=O)(=O)Nc1ccc(Oc2ccccc2)cc1
IC50 [1]: 42 µM
IC50 [2]: 18 µM

Cc1nc2ccccc2n1CC(O)COc1cccc(C(=O)O)c1 (stereo unspecified)
Activity [3]: inactive

O=C(Nc1ccccc1C(=O)O)c1ccc(CN2CCc3ccccc3C2)cc1
Activity [3]: inactive

Cc1ccc(C)c(NC(=O)CSc2ncccc2C(=O)O)c1
Activity [3]: inactive

O=C(CSc1nnc(-c2ccc(Cl)cc2)n1-c1ccccc1)N/N=C/c1ccccc1C(=O)O
Activity [3]: inactive

COc1ccc(/C=N/Nc2nc(C(=O)O)cs2)cc1
Activity [3]: inactive

Cc1ccc2[nH]c(CNC(=O)CCC(=O)O)cc2c1
Activity [3]: inactive

O=C(O)CSc1nnc(COc2cccc3ccccc23)o1
Activity [3]: inactive

O=C(O)CSc1nnc(-c2ccco2)c(-c2ccco2)n1
IC50 [1]: 18 µM
IC50 [2]: 5 µM

CCOc1cc(N(CC)CC)ccc1/C=C1\C(=O)N(c2nnn[nH]2)N=C1C
IC50 [1]: 61 µM
IC50 [2]: 65 µM

COc1ccc(-c2ccc(-c3nnn(C(C)C(=O)O)n3)cc2)cc1 (stereo unspecified)
Activity [3]: inactive

O=C(O)c1c[nH]c2ccc(Cc3cccc(Cl)c3F)cc2c1=O
EC50 [4]: 0.805 µM

Cc1cc(-c2cccnc2)c(C#N)c(SCC(=O)O)n1
Activity [3]: inactive

O=C(O)CSCC(=O)Nc1nc(-c2ccccc2)cs1
Activity [3]: inactive

CC1=NN(c2nnn[nH]2)C(=O)/C1=C\c1cc(Cl)c(O)c(Cl)c1
IC50 [1]: 11 µM
IC50 [2]: 13 µM

CCOc1cc(/C=C2\C(=O)N(c3nnn[nH]3)N=C2C)cc(Cl)c1OCC
IC50 [1]: 7 µM
IC50 [2]: 4 µM

Cc1nn(-c2ccccc2)c2sc(-c3nnc(SCC(=O)O)o3)cc12
Activity [3]: inactive

O=C(O)COc1ccc2c(-c3ccccc3)cc(=O)oc2c1
Activity [3]: inactive

O=C(O)CSc1nc(-c2cccs2)cc(C(F)(F)F)n1
IC50 [1]: > 100 µM
IC50 [2]: > 100 µM

COc1cc(CNc2nn[nH]n2)ccc1OCc1cccc(Cl)c1
Activity [3]: inactive

COc1cc2c(cc1Cc1cccc(Cl)c1F)c(=O)c(C(=O)O)cn2[C@@H](CO)C(C)C
EC50 [4]: 0.0009 µM

CCn1nc(NC(=O)CCCC(=O)O)c2cc3cc(C)ccc3nc21
Activity [3]: inactive

O=C(O)CSc1nc(Nc2ccccc2)nc(N2CCOCC2)n1
IC50 [1]: > 100 µM
IC50 [2]: > 100 µM

COc1cc(CNc2nn[nH]n2)ccc1OCc1c(F)cccc1Cl
Activity [3]: inactive

CCOc1cc(CNc2nn[nH]n2)ccc1OCc1ccccc1
Activity [3]: inactive

COc1cccc(NC(=O)c2sc3[nH]c(=O)c(C(=O)O)cc3c2N)c1
IC50 [1]: 82 µM
IC50 [2]: 43 µM

COc1cc(CNc2nn[nH]n2)ccc1OCc1c(Cl)cccc1Cl
Activity [3]: inactive

CC(C)[C@H](CO)n1cc(C(=O)O)c(=O)c2cc(Cc3cccc(Cl)c3F)ccc21
EC50 [4]: 0.007 µM

O=C(O)CSc1nnc2n(Cc3ccc(F)cc3)c3ccccc3n12
Activity [3]: inactive

Cc1cc(OCn2ccc(C(=O)O)n2)ccc1Cl
Activity [3]: inactive

Cc1ccc2nc(NC(=O)CSCC(=O)O)sc2c1
Activity [3]: inactive

COc1cc(/C=C2\C(=O)N(c3nnn[nH]3)N=C2C)cc(Cl)c1OC
IC50 [1]: 5 µM
IC50 [2]: 4 µM

CCOc1cc(/C=C2\C(=O)N(c3nnn[nH]3)N=C2C)ccc1OC
IC50 [1]: 75 µM
IC50 [2]: 59 µM

COc1cc(CNc2nn[nH]n2)ccc1OCc1ccc(F)cc1
Activity [3]: inactive

CCCn1nc(NC(=O)CCC(=O)O)c2cc3cc(C)ccc3nc21
Activity [3]: inactive

COc1ccc2[nH]c(SCC(=O)Nc3cc(C(=O)O)ccc3C)nc2c1
Activity [3]: inactive

O=C(O)C1CC(=O)N(c2ccc(OCc3c(F)cccc3Cl)cc2)C1 (stereo unspecified)
Activity [3]: inactive

O=C(O)CCCC(=O)Nc1nc(-c2cccc3ccccc23)cs1
Activity [3]: inactive

COc1cc2c(cc1Cc1cccc(Cl)c1F)c(=O)c(C(=O)O)cn2CCO
EC50 [4]: 0.017 µM

Nc1c(C(=O)Nc2ccc(Cl)c(Cl)c2)sc2[nH]c(=O)c(C(=O)O)cc12
IC50 [1]: 14 µM
IC50 [2]: 5 µM

CCOc1cc(CNc2nn[nH]n2)ccc1OCc1ccc(C)cc1
Activity [3]: inactive

CCn1nc(NC(=O)CCC(=O)O)c2cc3cc(C)ccc3nc21
Activity [3]: inactive

O=C(O)C1CC=CCC1C(=O)Nc1ccc(Cc2ccncc2)cc1 (stereo unspecified)
Activity [3]: inactive

Cc1ccc2nc(NC(=O)CCC(=O)O)sc2c1
Activity [3]: inactive

O=C(Nc1ccccn1)c1ccc(NC(=O)C2CC=CCC2C(=O)O)cc1 (stereo unspecified)
Activity [3]: inactive

O=C(O)C1CCCCC1C(=O)Nc1ccc(Oc2cccc3ccccc23)cc1 (stereo unspecified)
IC50 [1]: > 100 µM
IC50 [2]: 34 µM
CC50 [5]: 3.5 µM

CCOc1cc(CNc2nn[nH]n2)cc(Cl)c1OCc1ccc(Cl)cc1
IC50 [1]: > 100 µM
IC50 [2]: 52 µM

O=C(O)CN1C(=O)/C(=C2\SC(=S)N(C(Cc3ccccc3)C(=O)O)C2=O)c2ccccc21 (stereo unspecified)
IC50 [1]: 92 µM
IC50 [2]: 66 µM

COc1ccc(-c2nnc(SCC(=O)N/N=C/c3ccccc3C(=O)O)n2-c2ccccc2)cc1OC
Activity [3]: inactive

COc1cc(C2NC(C(=O)O)CS2)ccc1OCc1c(Cl)cccc1Cl (stereo unspecified)
Activity [3]: inactive

O=C(O)CSc1nc(-c2ccccc2)cc(C(F)(F)F)n1
IC50 [1]: > 100 µM
IC50 [2]: > 100 µM

Cc1ccc2nc(-c3ccc(NC(=O)/C=C/C(=O)O)cc3)sc2c1
IC50 [1]: 48 µM
IC50 [2]: 23 µM

CCN(C(=O)CCC(=O)O)c1nc(CC(=O)Nc2ccc(Cl)cc2)cs1
Activity [3]: inactive

CCOc1cc(C2NC(C(=O)O)CS2)ccc1OCc1cccc(C)c1 (stereo unspecified)
Activity [3]: inactive

O=C(O)c1cccc(OCC(O)Cn2cnc3ccccc32)c1 (stereo unspecified)
Activity [3]: inactive

N#Cc1c(-c2ccc(Cl)cc2)cc(-c2ccccc2)nc1SCC(=O)O
IC50 [1]: 98 µM
IC50 [2]: 60 µM

COc1cc(CNc2nn[nH]n2)ccc1OCc1ccc(Cl)cc1
Activity [3]: inactive

COc1cc(CNc2nn[nH]n2)ccc1OCc1ccc(C)cc1
Activity [3]: inactive

O=C(O)CSc1ccc(-c2nc3ccccc3[nH]2)cn1
Activity [3]: inactive

COc1ccc(/C=C2\C(=O)N(c3nnn[nH]3)N=C2C)cc1OCc1ccccc1Cl
IC50 [1]: 14 µM
IC50 [2]: 5 µM

O=C(O)C(O)C(O)c1nc2cc3ccccc3cc2[nH]1 (stereo unspecified)
IC50 [1]: > 100 µM
IC50 [2]: 46 µM

O=C(O)c1cn(CCO)c2ccc(Cc3cccc(Cl)c3F)cc2c1=O
EC50 [4]: 0.076 µM

COc1cc(NC(=O)c2ccc3c(c2)C(=O)N(c2ccccc2OC)C3=O)c(C(=O)O)cc1OC
Activity [3]: inactive

CCn1c(CNC(=O)CCC(=O)O)cc2ccccc21
Activity [3]: inactive

O=C(O)c1ccccc1SCCSc1ccccc1C(=O)O
Activity [3]: inactive

COc1cc(CNc2nn[nH]n2)ccc1OCc1cccc(C)c1
Activity [3]: inactive

O=C(CSc1ncccc1C(=O)O)Nc1cccc2ccccc12
Activity [3]: inactive

O=C(O)C1CC(=O)N(c2ccc(OCc3ccccc3Cl)cc2)C1 (stereo unspecified)
Activity [3]: inactive

Cc1ccc(OCc2nnc(SC(C)C(=O)O)n2-c2ccccc2)cc1 (stereo unspecified)
Activity [3]: inactive
